Hep lipid drop: hepatic lipid droplet formation modulation. AML12 mouse hepatocytes, oleate lipid droplets, BODIPY imaging. inhibition, % at 6.5 µM. 240,000 tested, 0.4% active. AID 1656;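 active = lipid droplet intensity inhibited by at least 50%, with more than 500 cells counted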
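Assay system: AML12 mouse liver cells | Compound: 6.5 µM single-point dosing | Schedule: Overnight exposure | Technique: Fluorescence imaging, 20x objective, two fields per well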
MrgX1 ag: activates human MrgX1 receptor signaling. Q96LB2. MrgX1-HEK293 cells, Fluo-4 calcium fluorescence, agonist mode; hits give high values. B-score at 10 µM. 310,000 tested, 0.44% active. AID 588627;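 active = calcium response B-score plate-corrected fluorescence ratio at least 3 library SD, with starting fluorescence B-score inside 5 SD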
Target sequence (Q96LB2 whole entry, looked up): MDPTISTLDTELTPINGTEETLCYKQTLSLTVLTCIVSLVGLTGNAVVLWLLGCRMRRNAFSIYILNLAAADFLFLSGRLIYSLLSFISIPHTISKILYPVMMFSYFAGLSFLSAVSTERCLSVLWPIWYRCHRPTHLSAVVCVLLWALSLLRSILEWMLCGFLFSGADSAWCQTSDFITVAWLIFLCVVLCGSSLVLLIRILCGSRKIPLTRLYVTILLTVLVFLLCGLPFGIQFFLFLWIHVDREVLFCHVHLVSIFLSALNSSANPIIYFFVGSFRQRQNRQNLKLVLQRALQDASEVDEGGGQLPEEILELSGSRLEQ
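Test system: HEK293 cells stably expressing human MrgX1 receptor; amount: 15,000 cells per well; doses: compound delivered in addition one of three; times: overnight plating before 1 h dye loading; detection: Fluo-4 NW calcium-flux fluorescence, kinetic read; read-out basis: B-scored fluorescence response ratio; controls: positive and negative controls per plate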
MrgX1 allo act: allosterically activates human MrgX1 receptor signaling. Q96LB2. MrgX1-HEK293, Fluo-4 calcium flux, FDSS; hits give high values. B-score at 10 µM. 310,000 tested, 0.63% active;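 active = plate-corrected calcium response at least 3 library SD above typical, normal starting fluorescence, not activating the receptor alone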;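 note: compound read alongside a low EC10 to EC30 dose of BAM8-22 agonist; peak minus trough fluorescence over baseline measured at the second addition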
MrgX1 antag: blocks BAM8-22 activation of human MrgX1 receptor. AID 588676. MRGX1-HEK293 calcium flux, Fluo-4, BAM8-22 antagonism; hits give low values. 310,000 tested, 1.3% active. B-score at 10 µM. Q96LB2;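 active = calcium-response B-score plate-corrected more than 3 library SD below zero, starting fluorescence within 5 deviations, no agonist response on first addition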;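 note: peak minus trough fluorescence over baseline after final BAM8-22 challenge near maximal dose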
RGS4 block: human RGS4 inhibition; P49798; 310,000 tested, 0.45% active; HEK293 M3R/RGS4 inducible, Fluo-4 calcium flux; hits give high values; triggered by carbachol at its EC20; B-score at 10 µM; AID 463165;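 active = B-score, a plate-corrected calcium signal, over three deviations above library mean, with baseline fluorescence within five deviations of library mean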;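 note: RGS4 expression induced by doxycycline in cells with stable M3 receptor; B-score is computed from the integrated fluorescence ratio over baseline after carbachol; higher B-score means a larger calcium signal and so more RGS4 inhibition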
Target sequence (P49798 whole entry, looked up): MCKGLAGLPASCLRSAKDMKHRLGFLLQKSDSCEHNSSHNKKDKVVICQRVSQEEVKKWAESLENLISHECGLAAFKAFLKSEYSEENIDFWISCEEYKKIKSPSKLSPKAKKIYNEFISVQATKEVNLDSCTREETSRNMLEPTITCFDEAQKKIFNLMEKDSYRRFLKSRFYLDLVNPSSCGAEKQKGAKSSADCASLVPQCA
RGS4 pot: potentiators or activators of RGS4; HEK293 M3R/inducible RGS4, carbachol calcium flux Fluo4; hits give low values; B-score at 10 µM; 310,000 tested, 0.92% active; AID 463111;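 active = B-score of the integrated calcium signal more than 4 SD below the library mean, with starting fluorescence not abnormally high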;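 note: negative B-score means reduced calcium response which marks RGS4 activation or potentiation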
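Material: M3R-expressing HEK293 line, RGS4 induced by doxycycline | Schedule: Overnight RGS4 induction, 30 min dye load 37 °C, 20 min compound RT | Measured by: Fluo4 fluorescence kinetic imaging of calcium | Read-out: Integrated calcium ratio converted to B score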
Hep lipid conf: confirmation of inhibitors of hepatic lipid droplet formation; shares compounds with Hep lipid drop; AML12 mouse hepatocytes, BODIPY lipid droplet imaging; droplets induced with 100 µM oleic acid; inhibition, % at 5.2 µM; 870 tested, 65% active;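 active = inhibition of lipid droplet metric at least 50%, with more than 300 cells in each of four replicates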
AML12 tox img: AML12 hepatocyte cytotoxicity (counter-screen) | shares compounds with Hep lipid drop | AML12 mouse hepatocytes, DAPI nuclear morphology cytotoxicity imaging; hits give high values; cells fed 100 µM oleate overnight | z-score at 5 µM | 870 tested, 3% active; in the data active = z-score above about 6.3;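 note: compound exposure lasted overnight at 37 °C before fixation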
AML12 tox conf: AML12 hepatocyte cytotoxicity, confirmed. cytotoxicity, % at 50 µM. shares compounds with Hep lipid drop. 530 tested, under 10 active. AML12 mouse hepatocyte viability, ATP luminescence; cells loaded with 100 µM oleic acid. AID 463219;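 active = cytotoxicity above 50% in each of four replicates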;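 note: compound exposure lasted overnight at 37 °C before the ATP read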
Hits are given with their value; - = inactive; . = no result given. This is a sample that favours compounds with a hit; in the whole collection about 3.8% have one here.

SMILES | Hep lipid drop | MrgX1 ag | MrgX1 allo act | MrgX1 antag | RGS4 block | RGS4 pot | others
COc1ccc(-n2c(-c3ccc(Br)cc3)c[n+]3c2CCCCC3)cc1 | - | - | - | - | - | -
O=C(Nc1ccc(N2CCOCC2)cc1)c1ccc2nc(-c3ccco3)c(-c3ccco3)nc2c1 | - | - | - | - | - | -
O=[N+]([O-])c1ccc(-c2ccc(/C=N/Nc3nc(NCc4ccccc4)nc(N4CCOCC4)n3)o2)cc1 | - | - | 13 | - | - | -
O=C(Nc1ccc(F)cc1)c1cccnn1 | . | - | - | - | - | -
Cc1ccc(-c2nc3ccccc3c(=O)n2O)cc1 | . | - | - | - | - | -
O=C(O)c1cc([N+](=O)[O-])ccc1N1CCC(Cc2ccccc2)CC1 | - | 40 | - | - | - | -
C[C@]12C=CC(=O)C=C1CC[C@@H]1C2=CC[C@]2(C)[C@@H](C(=O)CN3CCN(c4cc(N5CCCC5)nc(N5CCCC5)n4)CC3)CC[C@@H]12 | . | 38 | - | - | - | -
O=C(NCc1ccc2c(c1)OCO2)c1cc(-c2ccccc2)c(N2CCOCC2)s1 | 73 | - | - | - | - | - | Hep lipid conf=109;AML12 tox img=-;AML12 tox conf=-
COc1ccc(NC(=O)c2ccccc2[N+](=O)[O-])cc1 | - | - | - | - | - | -
Cc1ccc(S(=O)(=O)NC(C)C(=O)NC2CCCCCC2)cc1 (configuration not stated) | - | - | - | - | - | -7.24
N#Cc1cc2c(nc1Cl)CCC2 | - | - | - | - | - | -
CCCn1c2c(c(O)c(C(=O)Nc3nccs3)c1=O)CCCC2 | . | - | - | - | - | -
Cc1ccc(S(=O)(=O)C2(C(=O)NC3CCCC3)CC2)cc1 | - | - | - | - | - | -
Cc1cc(Cn2nc(C(=O)NCC3CC3)cc2-c2ccccc2)on1 | . | - | - | - | - | -
CC1CCCN(C(=O)c2ccc3c(c2NCCO)C(=O)c2ccccc2C3=O)C1 (configuration not stated) | 54 | - | 8 | - | - | - | Hep lipid conf=105;AML12 tox img=-;AML12 tox conf=-
CCCCn1c(SCC(=O)Nc2cc(C(F)(F)F)cc(C(F)(F)F)c2)nnc1C(CC)N(C)C (configuration not stated) | 78 | - | - | - | - | - | Hep lipid conf=107;AML12 tox img=-;AML12 tox conf=-
COC(C[C@@H](O)C[C@@H](O)COCc1ccccc1)OC | 113 | . | . | . | - | - | Hep lipid conf=-;AML12 tox img=-
COc1ccccc1N1CCN(C(=O)COc2ccc(S(=O)(=O)NC(C)(C)C)cc2)CC1 | 64 | - | - | - | - | - | Hep lipid conf=85;AML12 tox img=-
CCOc1ccc(-c2nonc2NC(=O)c2ccco2)cc1 | 74 | - | - | - | - | - | Hep lipid conf=93;AML12 tox img=-;AML12 tox conf=-
CCOc1ccc(CN(C)C(=O)CNC(=O)Cc2cccc3ccccc23)cc1 | 77 | - | - | - | - | - | Hep lipid conf=101;AML12 tox img=-;AML12 tox conf=-
O=C(c1ccco1)N1CCN(Cc2cc(=O)c(OCc3ccccc3)co2)CC1 | . | - | - | -5.3 | - | -
COc1ccccc1NC(=S)N(Cc1ccco1)Cc1cc2cc(C)ccc2[nH]c1=O | - | - | - | - | - | -
O=C1CSC(c2ccccc2Br)N1c1ccc(Cl)cn1 (configuration not stated) | - | - | - | - | - | -7
CC1(C)Nc2ccc(O)cc2-c2c1ssc2=S | - | - | - | - | - | -
Clc1ccc(C2=NCCN2)cc1 | - | - | - | - | - | -
SMILES | Hep lipid drop | MrgX1 ag | MrgX1 allo act | MrgX1 antag | RGS4 block | RGS4 pot | others
O=C(CN(CC1CCCO1)S(=O)(=O)c1ccc(S(=O)(=O)NC2CC2)cc1)Nc1ccccc1 (configuration not stated) | 95 | - | - | - | - | - | Hep lipid conf=107;AML12 tox img=-;AML12 tox conf=-
Cc1ccc(S(=O)(=O)NCc2ccc(C(=O)NC3CC3)cc2)cc1 | 60 | - | - | - | - | - | Hep lipid conf=-;AML12 tox img=-;AML12 tox conf=-
Cc1nn(-c2ccccc2)c2c1cc1c(=O)n(C)c(=O)nc-1n2-c1ccccc1F | - | - | - | - | - | -
O=C1C2CC=CCC2C(=O)N1c1ccc(NCCc2ccc(O)cc2)c([N+](=O)[O-])c1 (configuration not stated) | - | - | - | -5.24 | - | -
CN(C)c1ccc(-c2sc(Nc3ccccc3)n[n+]2-c2ccc(F)cc2)cc1 | - | 47 | - | - | - | -
CCOc1cc(CNC(=O)CCCn2c(=O)c3cccn3c3cccnc32)cc(OCC)c1OCC | 92 | - | - | - | - | - | Hep lipid conf=107;AML12 tox img=-;AML12 tox conf=-
O=C(NC1CCCCC1)C1CCCN1S(=O)(=O)c1ccc(Cl)cc1 (configuration not stated) | - | - | - | - | - | -
O=C(CCC(=O)N1CCOc2ccccc21)NCCc1ccccc1 | - | - | - | - | - | -
CCOc1ccc(CCNC(=O)CCNS(=O)(=O)c2ccc(Br)cc2)cc1OCC | 75 | - | - | - | - | - | Hep lipid conf=98;AML12 tox img=-;AML12 tox conf=-
COc1ccccc1NC(=O)NCCN1CCCCC1 | - | - | - | - | - | -
CN(C)c1ccc(/C=C/C(=O)c2cccnc2)cc1 | - | - | - | - | - | -
O=C(Nc1ccccc1C(=O)O)c1ccc(Br)o1 | . | - | - | - | - | -
COC(=O)c1ccccc1NC(=O)c1cccc(NC(=O)c2ccc(Br)o2)c1C | 62 | - | - | - | - | - | Hep lipid conf=96;AML12 tox img=-;AML12 tox conf=-
C=CCn1c2ccccc2c2nnc(SCCCn3c(=O)[nH]c4ccccc43)nc21 | - | . | . | . | . | .
CCOc1ccc(CCNC(=O)CCS(=O)(=O)c2ccc(Br)cc2)cc1OCC | 54 | - | - | - | - | - | Hep lipid conf=92;AML12 tox img=-;AML12 tox conf=-
O=C1NCCN/C1=C\C(=O)c1ccc(Br)cc1 | - | - | - | - | - | -
CCOC(=O)N1CCN(S(=O)(=O)N2CCCC(C(=O)NCCc3ccc(OCC)c(OCC)c3)C2)CC1 (configuration not stated) | - | - | - | - | - | -
CCOc1ccc(CCNC(=O)c2cc(-c3ccccc3)c(N3CCOCC3)s2)cc1 | . | - | - | - | - | -
Cc1ccc(/C=C/C(=O)NCC2COc3ccccc3O2)o1 (configuration not stated) | 53 | - | - | - | - | - | Hep lipid conf=-;AML12 tox img=-
CS(=O)(=O)N(CC(=O)Nc1ccccc1Br)Cc1ccccc1 | 56 | - | - | - | - | - | Hep lipid conf=67;AML12 tox img=-;AML12 tox conf=-
O=C(NC1(C(F)(F)F)C(=O)Nc2c1c(=O)[nH]c(=O)n2Cc1ccccc1)c1ccc(Cl)cc1 (configuration not stated) | - | - | - | - | - | -

Compound activity from PubChem BioAssay.
